Source: ChEMBL document CHEMBL5126600, “Discovery of the First-in-Class G9a/GLP Covalent Inhibitors” (J Med Chem, 2022)
Activity calls are given as the source filed them. The rule behind the calls is not given here.

Key:
[1] = molecular target: T1, Histone-lysine N-methyltransferase EHMT2 (Homo sapiens, UniProt Q96KQ7); experiment: Binding affinity to human G9a (913 to 1193 residues) assessed as dissociation constant by isothermal titration calorimetry method
T1 sequence (Q96KQ7 whole entry): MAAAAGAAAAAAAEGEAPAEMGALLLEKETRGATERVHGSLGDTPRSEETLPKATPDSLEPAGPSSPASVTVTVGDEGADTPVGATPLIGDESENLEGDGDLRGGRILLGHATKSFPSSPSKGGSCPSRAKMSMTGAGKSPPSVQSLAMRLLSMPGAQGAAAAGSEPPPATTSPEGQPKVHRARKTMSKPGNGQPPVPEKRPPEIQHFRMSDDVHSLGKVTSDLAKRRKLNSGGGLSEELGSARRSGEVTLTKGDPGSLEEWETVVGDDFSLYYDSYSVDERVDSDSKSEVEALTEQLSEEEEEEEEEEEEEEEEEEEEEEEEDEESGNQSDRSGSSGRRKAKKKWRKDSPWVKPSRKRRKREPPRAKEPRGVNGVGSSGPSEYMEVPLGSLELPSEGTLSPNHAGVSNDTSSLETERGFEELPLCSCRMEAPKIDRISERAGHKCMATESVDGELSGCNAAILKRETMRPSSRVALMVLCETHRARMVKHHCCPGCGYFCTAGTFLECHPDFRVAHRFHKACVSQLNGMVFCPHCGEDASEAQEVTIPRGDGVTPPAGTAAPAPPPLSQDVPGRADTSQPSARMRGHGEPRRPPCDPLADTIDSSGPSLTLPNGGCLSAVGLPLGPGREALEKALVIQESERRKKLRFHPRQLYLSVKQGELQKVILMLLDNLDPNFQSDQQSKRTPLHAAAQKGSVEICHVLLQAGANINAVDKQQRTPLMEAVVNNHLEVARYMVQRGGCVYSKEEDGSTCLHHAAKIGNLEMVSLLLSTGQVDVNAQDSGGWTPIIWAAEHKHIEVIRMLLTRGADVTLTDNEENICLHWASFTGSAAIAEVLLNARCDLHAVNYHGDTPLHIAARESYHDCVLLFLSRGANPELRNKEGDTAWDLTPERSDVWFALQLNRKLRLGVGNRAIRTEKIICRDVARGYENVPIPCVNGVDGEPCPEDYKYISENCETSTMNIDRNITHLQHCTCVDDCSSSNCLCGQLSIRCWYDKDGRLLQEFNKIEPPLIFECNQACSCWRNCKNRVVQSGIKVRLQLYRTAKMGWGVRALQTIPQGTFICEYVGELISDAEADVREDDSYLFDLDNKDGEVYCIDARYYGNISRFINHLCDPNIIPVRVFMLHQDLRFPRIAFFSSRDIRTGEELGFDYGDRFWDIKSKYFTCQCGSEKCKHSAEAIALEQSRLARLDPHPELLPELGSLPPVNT
How it was run: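 Initial 0.4 μL injection, then 13 injections of 500 μM compound from the syringe, stirred at 750 rpm. Experiment time about 50 min. Data fitted to a single binding site model. Mean ± SD of two independent measurements.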

[2] = molecular target: Protein arginine N-methyltransferase 1 (Homo sapiens) (UniProt Q99873); experiment: Inhibition of N-terminal GST tagged PRMT1 (2 to 371 residues) (unknown origin) expressed in Escherichia coli at 1 uM using 3H-SAM as a substrate relative to control
How it was run: (§1)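 Contracted 3H-SAM methyl-transfer scintillation proximity assay against a panel of methyltransferases; compound tested at 1 μM in duplicate; inhibition expressed as percent of control enzyme activity.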

[3] = molecular target: T2, Histone-lysine N-methyltransferase EHMT2 (Homo sapiens) (UniProt Q96KQ7); experiment: Inhibition of human G9a (913 to 1193 residues) assessed as covalent modification by measuring G9a adduct formation at 50 uM incubated for 1 hr by mass spectrometry relative to control
T2 sequence (whole entry): T1 sequence (Q96KQ7 whole entry)
How it was run: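 Purified G9a or GLP catalytic domain (5 μM) in 50 mM Tris-HCl pH 7.5, 150 mM NaCl incubated with 50 μM compound or DMSO at room temperature (1 h, or 30 and 60 min in time course); intact mass by ESI LC/MS-TOF; adduct % = adduct/(protein + adduct) × 100.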

[4] = molecular target: Protein arginine N-methyltransferase 8 (Homo sapiens) (UniProt Q9NR22); experiment: Inhibition of N/C-terminal His-tagged PRMT8 (61 to 394 residues) (unknown origin) expressed in Escherichia coli at 1 uM using 3H-SAM as a substrate relative to control; how it was run: as §1
[5] = molecular target: Histone-lysine N-methyltransferase NSD3 (Homo sapiens) (UniProt Q9BZ95); experiment: Inhibition of N-terminal GST tagged NSD3 (1021 to 1322 residues) (unknown origin) expressed in Escherichia coli at 1 uM using 3H-SAM as a substrate relative to control; how it was run: as §1
[6] = system: K562; experiment: Down regulation of H3K9 dimethylation in human K562 cells at 0.2 to 5 uM incubated for 48 hrs by Western blot analysis; format: functional, cell-based; conditions: dose 0.2-5 µM
[7] = system: MDA-MB-231; experiment: Cytotoxicity against human MDA-MB-231 cells after 3 days by CCK-8 assay; format: functional, cell-based; conditions: time 3.0 day
How it was run: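 MDA-MB-231 cells seeded at 1 × 10^4 per well in 96-well plates, exposed to compounds over a range of concentrations for 3 days.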

[8] = molecular target: Histone-lysine N-methyltransferase SUV39H2 (Homo sapiens) (UniProt Q9H5I1); experiment: Inhibition of N-terminal fusion protein with C-terminal His-tagged SUV39H2 (46 to 410 residues) (unknown origin) expressed in Escherichia coli at 1 uM using 3H-SAM as a substrate relative to control; how it was run: as §1
[9] = molecular target: Histone-lysine N-methyltransferase SETD1B (Homo sapiens) (UniProt Q9UPS6); experiment: Inhibition of N-terminal GST-tagged SET1B (1629 to 1923 residues) (unknown origin) expressed in Escherichia coli at 1 uM using 3H-SAM as a substrate relative to control; how it was run: as §1
[10] = molecular target: Protein arginine N-methyltransferase 6 (Homo sapiens) (UniProt Q96LA8); experiment: Inhibition of N-terminal His-tagged full-length recombinant PRMT6 (2 to 375 residues) (unknown origin) expressed in baculovirus expression system at 1 uM using 3H-SAM as a substrate relative to control; how it was run: as §1
[11] = system: MDA-MB-231; experiment: Down regulation of H3K9 dimethylation in human MDA-MB-231 cells at 0.2 to 5 uM by Western blot analysis; format: functional, cell-based; conditions: dose 0.2-5 µM, time lower […], time upper 72.0 hrs, TDE = time-dependent effect
[12] = molecular target: Histone-lysine N-methyltransferase, H3 lysine-36 specific (Homo sapiens) (UniProt Q96L73); experiment: Inhibition of N-terminal His-tagged NSD1 (1538 to 2696 residues) (unknown origin) expressed in baculovirus expression system at 1 uM using 3H-SAM as a substrate relative to control; how it was run: as §1
[13] = molecular target: T2, Histone-lysine N-methyltransferase EHMT2 (Homo sapiens); experiment: Inhibition of human G9a (913 to 1193 residues) using H3 peptide as substrate in presence of SAM cofactor by scintillation counting method; conditions: time 5-45 min, TDE = time-dependent effect
How it was run: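 Contracted scintillation proximity assay following 3H-methyl transfer from SAM (1 μM) to H3 peptide (0.05 μM) by G9a or GLP (5 nM each), with preincubation times of 5, 15 or 45 min; four replicates.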

Chain of Histone-lysine N-methyltransferase NSD3 (Homo sapiens) (Q9BZ95 whole entry, the tested form may be a part): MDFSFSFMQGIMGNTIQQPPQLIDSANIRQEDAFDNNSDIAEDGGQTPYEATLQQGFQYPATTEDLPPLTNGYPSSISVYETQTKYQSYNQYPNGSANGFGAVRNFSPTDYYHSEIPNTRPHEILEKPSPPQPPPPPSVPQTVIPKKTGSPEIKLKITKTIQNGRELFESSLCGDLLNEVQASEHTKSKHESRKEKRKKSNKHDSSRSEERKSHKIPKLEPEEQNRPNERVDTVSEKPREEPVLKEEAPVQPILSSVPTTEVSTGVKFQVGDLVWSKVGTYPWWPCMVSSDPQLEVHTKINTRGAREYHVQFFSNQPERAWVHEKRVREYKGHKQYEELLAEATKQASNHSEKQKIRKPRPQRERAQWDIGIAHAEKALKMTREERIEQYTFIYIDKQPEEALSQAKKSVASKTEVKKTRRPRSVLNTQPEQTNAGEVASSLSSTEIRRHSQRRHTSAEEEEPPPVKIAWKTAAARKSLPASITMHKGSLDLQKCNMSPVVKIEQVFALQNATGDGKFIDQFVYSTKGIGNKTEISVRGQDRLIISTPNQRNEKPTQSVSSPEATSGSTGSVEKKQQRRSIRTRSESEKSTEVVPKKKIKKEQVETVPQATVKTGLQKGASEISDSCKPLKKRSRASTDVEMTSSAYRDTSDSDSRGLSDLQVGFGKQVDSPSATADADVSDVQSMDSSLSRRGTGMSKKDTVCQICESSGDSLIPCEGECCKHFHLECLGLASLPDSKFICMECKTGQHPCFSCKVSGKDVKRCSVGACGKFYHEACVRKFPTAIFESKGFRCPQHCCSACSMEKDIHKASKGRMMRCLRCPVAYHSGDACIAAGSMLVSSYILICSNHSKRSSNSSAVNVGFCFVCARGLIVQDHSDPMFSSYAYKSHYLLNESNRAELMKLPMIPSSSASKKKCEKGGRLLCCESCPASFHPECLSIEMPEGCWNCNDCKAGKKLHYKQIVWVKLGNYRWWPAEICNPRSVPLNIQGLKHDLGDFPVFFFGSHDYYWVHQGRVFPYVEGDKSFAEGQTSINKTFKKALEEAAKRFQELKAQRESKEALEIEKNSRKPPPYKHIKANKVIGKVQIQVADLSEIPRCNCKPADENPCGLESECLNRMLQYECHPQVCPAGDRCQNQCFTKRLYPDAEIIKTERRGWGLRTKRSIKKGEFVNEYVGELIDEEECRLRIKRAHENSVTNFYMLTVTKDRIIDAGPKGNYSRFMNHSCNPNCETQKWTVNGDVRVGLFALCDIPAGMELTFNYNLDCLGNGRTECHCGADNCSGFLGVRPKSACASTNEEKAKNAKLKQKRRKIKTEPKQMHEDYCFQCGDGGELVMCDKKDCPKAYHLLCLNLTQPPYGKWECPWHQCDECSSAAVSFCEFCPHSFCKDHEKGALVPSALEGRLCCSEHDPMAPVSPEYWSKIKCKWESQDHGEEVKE
Chain of Histone-lysine N-methyltransferase SETD1B (Homo sapiens) (Q9UPS6 whole entry, the tested form may be a part): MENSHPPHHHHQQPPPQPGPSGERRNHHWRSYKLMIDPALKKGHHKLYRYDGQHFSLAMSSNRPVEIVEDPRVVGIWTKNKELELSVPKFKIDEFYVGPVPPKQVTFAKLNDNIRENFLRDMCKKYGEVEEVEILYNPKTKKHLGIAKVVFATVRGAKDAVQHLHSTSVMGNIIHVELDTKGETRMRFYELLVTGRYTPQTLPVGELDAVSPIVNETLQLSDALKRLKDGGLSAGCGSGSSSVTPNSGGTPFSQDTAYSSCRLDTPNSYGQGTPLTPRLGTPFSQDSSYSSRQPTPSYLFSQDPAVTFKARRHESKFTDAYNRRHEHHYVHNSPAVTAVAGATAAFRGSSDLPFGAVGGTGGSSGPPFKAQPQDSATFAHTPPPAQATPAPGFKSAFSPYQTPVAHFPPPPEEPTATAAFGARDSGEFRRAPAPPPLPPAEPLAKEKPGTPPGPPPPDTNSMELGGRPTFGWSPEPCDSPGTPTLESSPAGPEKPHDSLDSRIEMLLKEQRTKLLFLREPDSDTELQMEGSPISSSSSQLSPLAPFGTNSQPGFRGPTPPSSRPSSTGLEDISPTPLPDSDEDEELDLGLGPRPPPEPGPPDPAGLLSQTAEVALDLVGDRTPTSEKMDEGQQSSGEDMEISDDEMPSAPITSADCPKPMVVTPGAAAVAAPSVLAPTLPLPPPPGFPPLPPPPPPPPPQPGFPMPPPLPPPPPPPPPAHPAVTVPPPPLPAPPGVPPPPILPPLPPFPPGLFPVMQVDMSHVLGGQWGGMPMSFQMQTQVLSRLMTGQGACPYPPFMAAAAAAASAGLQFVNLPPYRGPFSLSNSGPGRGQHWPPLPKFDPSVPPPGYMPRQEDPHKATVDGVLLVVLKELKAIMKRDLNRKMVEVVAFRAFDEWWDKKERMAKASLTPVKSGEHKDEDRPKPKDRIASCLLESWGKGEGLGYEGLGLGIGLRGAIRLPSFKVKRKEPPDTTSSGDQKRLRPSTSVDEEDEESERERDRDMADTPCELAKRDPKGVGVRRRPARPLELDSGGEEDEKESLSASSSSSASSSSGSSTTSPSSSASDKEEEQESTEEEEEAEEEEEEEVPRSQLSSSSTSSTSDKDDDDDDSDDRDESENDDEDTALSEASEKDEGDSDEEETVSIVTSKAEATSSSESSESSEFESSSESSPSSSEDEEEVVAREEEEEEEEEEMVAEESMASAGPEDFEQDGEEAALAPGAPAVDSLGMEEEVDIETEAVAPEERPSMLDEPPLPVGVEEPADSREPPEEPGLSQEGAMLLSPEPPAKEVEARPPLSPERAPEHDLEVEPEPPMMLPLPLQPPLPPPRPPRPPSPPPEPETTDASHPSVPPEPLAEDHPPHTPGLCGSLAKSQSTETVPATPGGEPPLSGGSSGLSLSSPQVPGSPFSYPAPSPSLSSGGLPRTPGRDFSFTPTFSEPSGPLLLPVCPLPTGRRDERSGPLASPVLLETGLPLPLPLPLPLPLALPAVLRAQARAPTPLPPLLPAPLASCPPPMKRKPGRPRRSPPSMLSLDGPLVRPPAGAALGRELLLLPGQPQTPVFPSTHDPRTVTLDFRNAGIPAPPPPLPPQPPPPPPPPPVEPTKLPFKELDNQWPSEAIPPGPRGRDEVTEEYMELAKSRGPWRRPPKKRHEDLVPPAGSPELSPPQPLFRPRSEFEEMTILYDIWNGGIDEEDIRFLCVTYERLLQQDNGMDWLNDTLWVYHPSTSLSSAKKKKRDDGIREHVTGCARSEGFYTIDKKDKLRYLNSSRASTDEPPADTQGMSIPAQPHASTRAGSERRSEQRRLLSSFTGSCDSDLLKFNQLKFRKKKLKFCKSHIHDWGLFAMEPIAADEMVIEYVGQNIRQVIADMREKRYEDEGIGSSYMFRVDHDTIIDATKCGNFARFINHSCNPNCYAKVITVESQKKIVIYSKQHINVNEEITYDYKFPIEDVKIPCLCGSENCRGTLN
Chain of Protein arginine N-methyltransferase 8 (Homo sapiens) (Q9NR22 2-394 limits assumed): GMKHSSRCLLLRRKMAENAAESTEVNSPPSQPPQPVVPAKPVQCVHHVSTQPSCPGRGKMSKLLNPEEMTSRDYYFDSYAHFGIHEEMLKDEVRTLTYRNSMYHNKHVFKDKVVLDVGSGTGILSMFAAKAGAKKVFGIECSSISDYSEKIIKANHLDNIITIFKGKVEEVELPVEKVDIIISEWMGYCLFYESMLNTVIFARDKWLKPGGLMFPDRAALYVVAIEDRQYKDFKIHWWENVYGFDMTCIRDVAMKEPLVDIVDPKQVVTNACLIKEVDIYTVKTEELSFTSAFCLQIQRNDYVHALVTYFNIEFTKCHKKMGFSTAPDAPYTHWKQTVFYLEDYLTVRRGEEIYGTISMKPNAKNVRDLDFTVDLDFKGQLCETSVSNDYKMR
Chain of Protein arginine N-methyltransferase 1 (Homo sapiens) (Q99873 whole entry, looked up, the tested form may be a part): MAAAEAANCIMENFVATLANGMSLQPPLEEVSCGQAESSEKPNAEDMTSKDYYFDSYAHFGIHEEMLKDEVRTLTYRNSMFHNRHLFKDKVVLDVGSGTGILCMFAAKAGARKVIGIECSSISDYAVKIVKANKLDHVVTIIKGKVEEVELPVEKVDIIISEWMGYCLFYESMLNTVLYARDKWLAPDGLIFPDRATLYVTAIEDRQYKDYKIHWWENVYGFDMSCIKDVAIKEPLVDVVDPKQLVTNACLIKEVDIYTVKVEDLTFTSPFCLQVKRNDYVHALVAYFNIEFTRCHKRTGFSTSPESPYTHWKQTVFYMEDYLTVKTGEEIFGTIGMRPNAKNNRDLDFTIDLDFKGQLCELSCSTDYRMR
Chain of Protein arginine N-methyltransferase 6 (Homo sapiens) (Q96LA8 whole entry, looked up, the tested form may be a part): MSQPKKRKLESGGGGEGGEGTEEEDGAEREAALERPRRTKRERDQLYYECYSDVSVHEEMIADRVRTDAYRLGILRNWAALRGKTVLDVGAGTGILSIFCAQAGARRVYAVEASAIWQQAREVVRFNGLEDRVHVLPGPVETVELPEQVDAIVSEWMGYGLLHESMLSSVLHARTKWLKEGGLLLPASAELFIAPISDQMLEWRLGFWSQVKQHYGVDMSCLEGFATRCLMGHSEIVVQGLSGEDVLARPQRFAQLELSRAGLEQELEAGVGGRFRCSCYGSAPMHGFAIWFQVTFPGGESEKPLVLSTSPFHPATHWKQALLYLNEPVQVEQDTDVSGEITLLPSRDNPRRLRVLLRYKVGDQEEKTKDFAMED
Chain of Histone-lysine N-methyltransferase SUV39H2 (Homo sapiens) (Q9H5I1 whole entry, the tested form may be a part): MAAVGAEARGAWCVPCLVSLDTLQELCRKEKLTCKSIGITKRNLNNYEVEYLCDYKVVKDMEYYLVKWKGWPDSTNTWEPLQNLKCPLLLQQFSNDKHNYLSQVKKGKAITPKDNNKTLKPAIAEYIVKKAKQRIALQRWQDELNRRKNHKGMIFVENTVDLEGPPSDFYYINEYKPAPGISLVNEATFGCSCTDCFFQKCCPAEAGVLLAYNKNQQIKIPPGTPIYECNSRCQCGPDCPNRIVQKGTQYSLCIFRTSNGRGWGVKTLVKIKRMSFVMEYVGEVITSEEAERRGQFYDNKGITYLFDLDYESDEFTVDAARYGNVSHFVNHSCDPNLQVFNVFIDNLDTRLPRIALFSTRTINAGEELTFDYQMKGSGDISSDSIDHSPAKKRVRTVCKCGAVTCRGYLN

`C=CC(=O)Nc1cc(NC2CCN(C(C)C)CC2)c2cc(OC)c(OCCCN3CCCC3)cc2n1` gave a Kd [1] of 0.044 µM, an inhibition [2] of under 50% and an inhibition [3] of 50%. The inhibition [4] was under 50%, the inhibition [5] was under 50% and the Activity [6] was “Active”. For the same molecule, the Activity [7] was “Active”, the inhibition [8] was under 50% and the inhibition [9] was under 50%. The inhibition [10] was under 50%, the Activity [11] was “Tde” and the inhibition [12] was under 50%. For the same molecule, the inhibition [13] was “Tde”.
